# Results from ChEMBL document CHEMBL3232924, “Synthesis and biological evaluation of novel bis-aromatic amides as novel PTP1B inhibitors” (Bioorg Med Chem Lett, 2014).
# Calls of active or inactive are those of the source. No cut-off for these calls is given here.
# Key:
# [1] = target: T1, Tyrosine-protein phosphatase non-receptor type 1 (Homo sapiens, UniProt P18031); assay: Inhibition of PTP1B (unknown origin) using pNPP as substrate
# T1 sequence (P18031 whole entry): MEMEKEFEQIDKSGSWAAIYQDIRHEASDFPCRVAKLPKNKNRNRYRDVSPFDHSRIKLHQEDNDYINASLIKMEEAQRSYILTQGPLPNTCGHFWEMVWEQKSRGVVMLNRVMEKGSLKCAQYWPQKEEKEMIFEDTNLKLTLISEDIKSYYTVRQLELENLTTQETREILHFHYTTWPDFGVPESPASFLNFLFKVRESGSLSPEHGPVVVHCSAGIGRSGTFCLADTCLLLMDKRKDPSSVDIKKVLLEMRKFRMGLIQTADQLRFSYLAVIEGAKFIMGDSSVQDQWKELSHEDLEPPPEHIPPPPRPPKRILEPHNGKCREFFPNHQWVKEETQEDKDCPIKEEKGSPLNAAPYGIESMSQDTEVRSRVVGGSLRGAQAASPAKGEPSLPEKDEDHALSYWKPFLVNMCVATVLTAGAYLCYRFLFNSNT
# [2] = target: T2, Tyrosine-protein phosphatase non-receptor type 1 (Homo sapiens) (UniProt P18031); assay: Inhibition of PTP1B (unknown origin) using pNPP as substrate at 20 ug/ml
# T2 sequence (whole entry): T1 sequence (P18031 whole entry)
# [3] = target: T3, Tyrosine-protein phosphatase non-receptor type 6 (Homo sapiens, UniProt P29350); assay: Inhibition of SHP-1 (unknown origin) using 3-o-methylfluorescein phosphate as substrate at 20 ug/ml
# T3 sequence (P29350 whole entry): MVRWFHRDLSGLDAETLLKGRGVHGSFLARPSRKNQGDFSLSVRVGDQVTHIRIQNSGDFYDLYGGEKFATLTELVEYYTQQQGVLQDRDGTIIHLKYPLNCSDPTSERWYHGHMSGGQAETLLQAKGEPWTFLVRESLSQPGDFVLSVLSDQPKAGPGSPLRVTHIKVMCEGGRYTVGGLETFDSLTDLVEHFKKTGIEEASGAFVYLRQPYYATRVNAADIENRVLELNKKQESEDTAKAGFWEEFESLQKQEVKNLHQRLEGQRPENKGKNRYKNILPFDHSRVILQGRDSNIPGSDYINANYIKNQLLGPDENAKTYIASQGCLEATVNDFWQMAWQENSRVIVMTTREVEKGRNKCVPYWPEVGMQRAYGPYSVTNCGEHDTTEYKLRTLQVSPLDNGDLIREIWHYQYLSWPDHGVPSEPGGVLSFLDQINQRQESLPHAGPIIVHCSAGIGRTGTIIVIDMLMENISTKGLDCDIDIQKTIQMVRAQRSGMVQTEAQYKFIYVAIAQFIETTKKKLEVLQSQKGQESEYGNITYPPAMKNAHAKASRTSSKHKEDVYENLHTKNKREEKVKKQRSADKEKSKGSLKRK
# [4] = target: Receptor-type tyrosine-protein phosphatase F (Homo sapiens, UniProt P10586); assay: Inhibition of LAR (unknown origin) using 3-o-methylfluorescein phosphate as substrate at 20 ug/ml
# Sequence of Receptor-type tyrosine-protein phosphatase F (P10586 whole entry): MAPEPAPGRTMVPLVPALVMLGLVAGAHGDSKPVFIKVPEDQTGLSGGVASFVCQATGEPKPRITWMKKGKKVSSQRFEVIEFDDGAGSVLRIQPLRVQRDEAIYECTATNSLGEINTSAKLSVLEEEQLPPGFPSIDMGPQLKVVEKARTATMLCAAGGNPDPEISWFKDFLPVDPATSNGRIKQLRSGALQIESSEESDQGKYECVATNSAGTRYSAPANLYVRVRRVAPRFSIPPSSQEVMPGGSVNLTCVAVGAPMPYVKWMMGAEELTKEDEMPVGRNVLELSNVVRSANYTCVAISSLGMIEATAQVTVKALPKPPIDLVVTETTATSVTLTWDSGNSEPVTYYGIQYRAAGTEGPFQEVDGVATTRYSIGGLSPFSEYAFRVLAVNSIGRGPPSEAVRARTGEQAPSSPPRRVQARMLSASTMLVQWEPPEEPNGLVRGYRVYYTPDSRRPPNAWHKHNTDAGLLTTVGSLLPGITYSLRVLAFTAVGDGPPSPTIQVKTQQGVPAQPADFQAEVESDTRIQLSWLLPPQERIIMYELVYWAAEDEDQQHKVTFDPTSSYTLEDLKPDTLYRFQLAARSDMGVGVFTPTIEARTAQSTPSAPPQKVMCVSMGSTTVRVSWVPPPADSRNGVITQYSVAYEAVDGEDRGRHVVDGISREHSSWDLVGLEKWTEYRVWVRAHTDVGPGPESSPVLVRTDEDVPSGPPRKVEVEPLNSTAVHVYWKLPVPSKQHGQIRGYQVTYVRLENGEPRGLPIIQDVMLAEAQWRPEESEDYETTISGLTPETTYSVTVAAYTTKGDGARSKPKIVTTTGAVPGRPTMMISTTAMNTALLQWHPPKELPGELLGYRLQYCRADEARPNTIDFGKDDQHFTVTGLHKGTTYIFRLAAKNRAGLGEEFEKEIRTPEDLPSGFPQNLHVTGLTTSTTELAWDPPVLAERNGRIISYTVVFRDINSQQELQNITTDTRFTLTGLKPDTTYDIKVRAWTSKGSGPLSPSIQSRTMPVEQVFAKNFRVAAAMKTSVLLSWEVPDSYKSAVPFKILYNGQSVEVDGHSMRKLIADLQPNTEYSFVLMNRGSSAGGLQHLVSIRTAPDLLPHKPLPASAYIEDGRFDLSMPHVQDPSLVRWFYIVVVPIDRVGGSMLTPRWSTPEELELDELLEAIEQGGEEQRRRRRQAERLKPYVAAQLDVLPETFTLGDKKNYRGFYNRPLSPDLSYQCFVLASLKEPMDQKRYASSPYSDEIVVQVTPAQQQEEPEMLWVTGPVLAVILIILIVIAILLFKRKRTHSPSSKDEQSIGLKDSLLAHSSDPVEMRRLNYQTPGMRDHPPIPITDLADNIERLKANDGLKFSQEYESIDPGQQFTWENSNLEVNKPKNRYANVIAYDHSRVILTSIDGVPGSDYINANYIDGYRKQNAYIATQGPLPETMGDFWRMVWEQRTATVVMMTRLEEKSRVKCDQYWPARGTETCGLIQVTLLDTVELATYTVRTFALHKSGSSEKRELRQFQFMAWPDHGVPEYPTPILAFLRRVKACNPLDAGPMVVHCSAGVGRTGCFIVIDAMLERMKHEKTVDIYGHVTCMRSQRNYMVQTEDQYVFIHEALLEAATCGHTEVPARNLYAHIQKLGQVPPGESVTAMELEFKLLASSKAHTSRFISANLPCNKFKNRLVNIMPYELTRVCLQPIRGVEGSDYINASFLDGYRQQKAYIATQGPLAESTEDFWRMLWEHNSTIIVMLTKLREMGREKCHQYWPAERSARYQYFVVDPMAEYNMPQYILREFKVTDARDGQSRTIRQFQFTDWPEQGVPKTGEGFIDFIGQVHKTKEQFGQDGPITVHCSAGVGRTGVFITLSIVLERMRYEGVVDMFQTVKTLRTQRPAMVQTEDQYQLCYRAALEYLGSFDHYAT
# [5] = target: T4, Tyrosine-protein phosphatase non-receptor type 2 (Homo sapiens, UniProt P17706); assay: Inhibition of TCPTP (unknown origin) using pNPP as substrate
# T4 sequence (P17706 whole entry): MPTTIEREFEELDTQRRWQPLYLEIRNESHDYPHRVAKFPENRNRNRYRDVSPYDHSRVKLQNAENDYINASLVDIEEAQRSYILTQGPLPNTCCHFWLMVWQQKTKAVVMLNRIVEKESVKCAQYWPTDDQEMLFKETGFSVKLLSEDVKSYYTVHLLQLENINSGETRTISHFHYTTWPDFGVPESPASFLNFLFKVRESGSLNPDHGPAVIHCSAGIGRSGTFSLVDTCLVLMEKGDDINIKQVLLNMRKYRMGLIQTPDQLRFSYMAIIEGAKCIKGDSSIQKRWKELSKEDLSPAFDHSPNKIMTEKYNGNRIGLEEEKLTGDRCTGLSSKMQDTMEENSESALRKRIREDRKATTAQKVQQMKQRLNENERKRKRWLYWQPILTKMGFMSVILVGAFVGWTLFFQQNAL
# [6] = target: T5, Tyrosine-protein phosphatase non-receptor type 11 (Homo sapiens) (UniProt Q06124); assay: Inhibition of SHP-2 (unknown origin) using 3-o-methylfluorescein phosphate as substrate at 20 ug/ml
# T5 sequence (whole entry): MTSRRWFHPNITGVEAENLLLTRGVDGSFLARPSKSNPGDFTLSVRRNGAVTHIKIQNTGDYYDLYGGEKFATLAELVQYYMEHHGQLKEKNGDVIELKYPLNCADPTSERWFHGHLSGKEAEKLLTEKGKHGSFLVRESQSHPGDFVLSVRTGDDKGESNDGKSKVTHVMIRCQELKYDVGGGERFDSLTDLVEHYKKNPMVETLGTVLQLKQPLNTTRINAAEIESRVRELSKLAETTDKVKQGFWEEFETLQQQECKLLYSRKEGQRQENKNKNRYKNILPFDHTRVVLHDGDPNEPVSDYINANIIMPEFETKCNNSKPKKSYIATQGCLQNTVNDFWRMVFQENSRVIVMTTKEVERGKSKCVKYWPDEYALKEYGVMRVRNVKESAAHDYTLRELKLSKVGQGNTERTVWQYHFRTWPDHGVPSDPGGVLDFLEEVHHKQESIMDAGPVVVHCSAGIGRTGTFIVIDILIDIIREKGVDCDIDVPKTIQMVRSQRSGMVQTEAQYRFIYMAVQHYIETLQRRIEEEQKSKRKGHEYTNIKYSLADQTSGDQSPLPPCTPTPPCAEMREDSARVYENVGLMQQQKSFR
# Homo sapiens = species: Homo sapiens; assay: Selectivity ratio of IC50 for TCPTP (unknown origin) to IC50 for PTP1B (unknown origin)
# Method in brief: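 Colorimetric assay with pNPP as substrate, run the same way for PTP1B and TCPTP. IC50 was obtained by regression analysis and reported as mean ± SD of three replications. The selectivity ratio is TCPTP IC50 divided by PTP1B IC50.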
# [7] = target: T3, Tyrosine-protein phosphatase non-receptor type 6; assay: Inhibition of SHP-1 (unknown origin) using 3-o-methylfluorescein phosphate as substrate
# Method in brief: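 SHP-1 activity was read with 3-O-methylfluorescein phosphate (OMFP) as substrate. IC50 was derived by regression analysis and given as mean ± SD of three replications.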
# [8] = target: T6, Tyrosine-protein phosphatase non-receptor type 11 (Homo sapiens, UniProt Q06124); assay: Inhibition of SHP-2 (unknown origin) using 3-o-methylfluorescein phosphate as substrate
# T6 sequence (Q06124 whole entry): T5 sequence (whole entry)
# Method in brief: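 Phosphatase activity was measured with 3-O-methylfluorescein phosphate (OMFP) as substrate, in the same assay format used for SHP-1. IC50 was obtained by regression analysis and reported as mean ± SD of three replicates.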
# [9] = target: T7, Tyrosine-protein phosphatase non-receptor type 2 (Homo sapiens) (UniProt P17706); assay: Inhibition of TCPTP (unknown origin) using pNPP as substrate at 20 ug/ml
# T7 sequence (whole entry): T4 sequence (P17706 whole entry)
# [10] = target: T2, Tyrosine-protein phosphatase non-receptor type 1 (Homo sapiens); assay: Competitive inhibition of PTP1B (unknown origin) using pNPP as substrate by Lineweaver-Burk plot analysis
# Method in brief: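 Kinetic analysis: initial velocities were measured across various pNPP concentrations at several fixed inhibitor concentrations. Inhibition mode was assigned from Lineweaver–Burk double-reciprocal plots.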
# [11] = target: T2, Tyrosine-protein phosphatase non-receptor type 1 (Homo sapiens); assay: Fast-binding inhibition of PTP1B (unknown origin) using pNPP as substrate
# CHO = assay: Inhibition of PTP1B in CHO cells overexpressing human insulin receptor assessed as increase in insulin-stimulated tyrosine phosphorylation of insulin receptor beta at 5 to 20 uM by immunoblot analysis; assay type: cell-based; details: Cricetulus griseus
# Method in brief: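 CHO cells overexpressing human insulin receptor were treated with compound, with DMSO as negative control. Tyrosine-phosphorylated insulin receptor β was detected by immunoblot.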
Compound,IC50 [1],inhibition [2],inhibition [4],also measured
CC(C)(C)OC(=O)N1CCC[C@H]1C(=O)Nc1ccc(-c2ccc(NC(=O)[C@@H]3CCCN3C(=O)OC(C)(C)C)cc2)cc1,–,43.5%,–,–
COC(=O)c1ccc(-c2ccc(N)cc2)cc1,–,31.5%,–,–
SODIUM ORTHOVANAD,–,–,–,IC50 [7]: 17.8 µM; IC50 [8]: 34.7 µM
O=C(Nc1ccc(-c2ccc(NC(=O)C3CCCCC3)cc2)cc1)C1CCCCC1,12.5 µM,84.6%,–,–
CC(C)CC(=O)Nc1ccc(-c2ccc(NC(=O)CC(C)C)cn2)cc1,26.5 µM,58.1%,–,–
CC(C)CC(=O)N1CCC(C(=O)Nc2ccc(-c3ccc(NC(=O)C4CCN(C(=O)CC(C)C)CC4)cc3)cc2)CC1,12.2 µM,70%,–,–
O=C(Nc1ccc(-c2ccc(NC(=O)C3CCN(C(=O)c4ccco4)CC3)cc2)cc1)C1CCN(C(=O)c2ccco2)CC1,2.34 µM,94%,< 50%,inhibition [10]: Active; inhibition [3]: < 50%; inhibition [11]: Active; inhibition (CHO): Active; IC50 [5]: 12.4 µM; inhibition [6]: < 50%; Ratio IC50 (Homo sapiens): 5.29
CC(C)(C)OC(=O)N1CCC(C(=O)Nc2ccc(-c3ccc(NC(=O)C4CCN(C(=O)OC(C)(C)C)CC4)cc3)cc2)CC1,9.5 µM,71.1%,< 50%,IC50 [7]: 18.2 µM; IC50 [5]: 21.2 µM; inhibition [6]: < 50%; Ratio IC50 (Homo sapiens): 2.23
O=C(Nc1ccc(-c2ccc(NC(=O)C3CCN(C(=O)c4ccccc4)CC3)cc2)cc1)C1CCN(C(=O)c2ccccc2)CC1,2.65 µM,94.1%,< 50%,inhibition [3]: < 50%; IC50 [5]: 7.62 µM; inhibition [6]: < 50%; Ratio IC50 (Homo sapiens): 2.88
O=C(Nc1ccc(-c2ccc(NC(=O)C3CCNCC3)cc2)cc1)C1CCNCC1,–,10.3%,–,–
O=C(Nc1ccc(-c2ccc(NC(=O)C3CCCCC3)cn2)cc1)C1CCCCC1,7.14 µM,82.1%,< 50%,inhibition [3]: < 50%; IC50 [5]: 22.9 µM; inhibition [6]: < 50%; Ratio IC50 (Homo sapiens): 3.2
O=C(Nc1ccc(-c2ccc(NC(=O)C3CCN(C(=O)C4CCCCC4)CC3)cc2)cc1)C1CCN(C(=O)C2CCCCC2)CC1,14.6 µM,61%,–,–

# Continued, in another order:
IC50 [1],inhibition [2],inhibition [4],Compound,also measured
10.2 µM,69.4%,–,COC(=O)c1ccc(-c2ccc(NC(=O)c3ccccc3)cc2)cc1,–
–,7.92%,–,O=C(Nc1ccc(F)cc1)c1ccc(-c2ccc(C(=O)Nc3ccc(F)cc3)cc2)cc1,–
12 µM,95.2%,–,O=C(Nc1ccc(-c2ccc(NC(=O)c3ccccc3)cc2)cc1)c1ccccc1,–
–,38.1%,–,O=C(Nc1ccc(-c2ccc(NC(=O)c3cccs3)cc2)cc1)c1cccs1,–
5.37 µM,83.9%,< 50%,O=C(Nc1ccc(-c2ccc(NC(=O)c3ccccc3)cn2)cc1)c1ccccc1,inhibition [3]: < 50%; IC50 [5]: 26.2 µM; inhibition [6]: < 50%; Ratio IC50 (Homo sapiens): 4.87
–,11.9%,–,COc1ccc(C(=O)Nc2ccc(-c3ccc(NC(=O)c4ccc(OC)cc4)cc3)cc2)cc1,–
5.04 µM,95.3%,< 50%,O=C(Nc1ccc(-c2ccc(NC(=O)C3CCN(C(=O)c4ccc(F)cc4)CC3)cc2)cc1)C1CCN(C(=O)c2ccc(F)cc2)CC1,inhibition [9]: < 50%; inhibition [3]: < 50%; inhibition [6]: < 50%
19 µM,98.6%,–,O=C(Nc1ccc(-c2ccc(NC(=O)c3ccc(F)cc3)cc2)cc1)c1ccc(F)cc1,–
4.61 µM,81.2%,< 50%,O=C(Nc1ccc(-c2ccc(C(=O)Nc3ccccc3)cc2)cc1)c1ccccc1,inhibition [9]: < 50%; inhibition [3]: < 50%; inhibition [6]: < 50%
16.5 µM,90.7%,–,CC(C)CC(=O)Nc1ccc(-c2ccc(NC(=O)CC(C)C)cc2)cc1,–
11.1 µM,86.4%,–,O=C(Nc1ccc(-c2ccc(NC(=O)c3ccco3)cn2)cc1)c1ccco1,–
5.96 µM,71%,< 50%,O=C(Nc1ccc(-c2ccc(NC(=O)c3ccc(F)cc3)cn2)cc1)c1ccc(F)cc1,inhibition [9]: < 50%; IC50 [7]: 17.8 µM
–,0.7%,–,O=C(Nc1ccc(-c2ccc(NC(=O)[C@@H]3CCCN3)cc2)cc1)[C@@H]1CCCN1,–
19.3 µM,–,< 50%,O=C(Nc1ccc(-c2ccc(NC(=O)c3ccco3)cc2)cc1)c1ccco1,IC50 [7]: 38.8 µM; IC50 [5]: 51 µM; Ratio IC50 (Homo sapiens): 2.64
–,47.4%,–,COc1cc(C(=O)Nc2ccc(-c3ccc(NC(=O)c4cc(OC)c(OC)c(OC)c4)cc3)cc2)cc(OC)c1OC,–
18.5 µM,62.8%,–,O=C(Nc1ccccc1)c1ccc(-c2ccc(C(=O)Nc3ccccc3)cc2)cc1,–
